Measurements published in ChEMBL document CHEMBL4811219 (Eur J Med Chem, 2021).

How the values were obtained:
Format in all cases: ADME, organism-based
Settings in all cases: in vivo
[1] = Observed AUC (0-7 hrs) in CD-1 mouse at 10 mg/kg, ip by LC-MS/MS analysis; set-up: time < 7 hr, route intraperitoneal, dose 10 mg/kg
[2] = Cmax in CD-1 mouse at 10 mg/kg, ip upto 7 hrs by LC-MS/MS analysis; set-up: route intraperitoneal, dose 10 mg/kg, time <=7
How it was run: (§1)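 Female CD-1 mice, single dose of 10 mg/kg i.p. or 20 mg/kg p.o., in 20% DMSO/50% PEG-400/30% PBS. Blood was sampled at 0.5, 2, 4 and 7 h and plasma assayed by LC-MS/MS (ESI positive MRM). Parameters are noncompartmental, mean of N=3.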

[3] = Observed AUC (0-7 hrs) in CD-1 mouse at 20 mg/kg, po by LC-MS/MS analysis; set-up: time < 7 hr, route oral, dose 20 mg/kg
[4] = Cmax in CD-1 mouse at 20 mg/kg, po upto 7 hrs by LC-MS/MS analysis; set-up: route oral, dose 20 mg/kg, time <=7; how it was run: as §1

Structure (SMILES) | AUC [1] [µM·h] | Cmax [2] [µM] | AUC [3] [µM·h] | Cmax [4] [µM]
CC(Sc1nc2c(cnn2C)c(=O)n1-c1ccccc1)c1ccccc1 (stereo not drawn) | 4.9 | 2.3 | 3.9 | 0.8
CC(Sc1nc2nn(C3(C)COC3)cc2c(=O)n1-c1ccccc1)c1ccccc1 (stereo not drawn) | 23 | 7 | 23.3 | 7
CC(Sc1nc2c(cnn2C)c(=O)n1-c1ccccc1)c1ccccn1 (stereo not drawn) | 7.9 | 3.9 | 17.4 | 7.3
C[C@@H](Sc1nc2c(cnn2C)c(=O)n1-c1ccccc1)c1ccccc1 | 0.7 | 0.3 |  | 

More lines, now with the values ahead:

AUC [1] [µM·h] | Cmax [2] [µM] | AUC [3] [µM·h] | Cmax [4] [µM] | Structure (SMILES)
19.5 | 7.9 |  |  | CC(Sc1nc2nn(C3COC3)cc2c(=O)n1-c1ccccc1)c1ccccc1 (stereo not drawn)
 | 3.3 |  | 3.9 | CC(Sc1nc2nn(C3COC3)cc2c(=O)n1-c1ccccc1)c1ccccn1 (stereo not drawn)
